8 compounds from ChEMBL document CHEMBL1141025, “Replacing alkyl sulfonamide with aromatic sulfonamide in sulfonamide-type RXR agonists favors switch towards antagonist activity” (Bioorg Med Chem Lett, 2009) can be followed below.

Structures are written as SMILES. The source made the active and inactive calls. The calls are words filed in the database; no cut-off is given here.

Test [1] concerns the target T1, Retinoic acid receptor RXR-alpha (Homo sapiens, UniProt P19793).
T1 sequence (P19793 whole entry): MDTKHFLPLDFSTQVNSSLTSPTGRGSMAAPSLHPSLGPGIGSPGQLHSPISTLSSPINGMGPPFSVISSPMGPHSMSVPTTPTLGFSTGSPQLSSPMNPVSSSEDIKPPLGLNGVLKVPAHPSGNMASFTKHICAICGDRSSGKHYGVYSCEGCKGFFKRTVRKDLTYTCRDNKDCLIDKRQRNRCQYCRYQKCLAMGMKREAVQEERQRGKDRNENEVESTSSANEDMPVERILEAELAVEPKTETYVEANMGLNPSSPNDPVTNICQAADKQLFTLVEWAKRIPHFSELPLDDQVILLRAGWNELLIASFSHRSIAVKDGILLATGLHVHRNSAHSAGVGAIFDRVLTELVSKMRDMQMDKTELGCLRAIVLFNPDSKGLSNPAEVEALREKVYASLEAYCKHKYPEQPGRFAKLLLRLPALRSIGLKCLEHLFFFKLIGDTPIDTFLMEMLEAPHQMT
The test can be described thus: Antagonist activity at RXRalpha expressed in african green monkey COS1 cells assessed as inhibition of LGD-1069-induced agonist activity. The test is classed as functional, cell-based, COS-1.

Test [2] concerns the target T2, Retinoic acid receptor RXR-beta (Homo sapiens, UniProt P28702).
T2 sequence (P28702 whole entry): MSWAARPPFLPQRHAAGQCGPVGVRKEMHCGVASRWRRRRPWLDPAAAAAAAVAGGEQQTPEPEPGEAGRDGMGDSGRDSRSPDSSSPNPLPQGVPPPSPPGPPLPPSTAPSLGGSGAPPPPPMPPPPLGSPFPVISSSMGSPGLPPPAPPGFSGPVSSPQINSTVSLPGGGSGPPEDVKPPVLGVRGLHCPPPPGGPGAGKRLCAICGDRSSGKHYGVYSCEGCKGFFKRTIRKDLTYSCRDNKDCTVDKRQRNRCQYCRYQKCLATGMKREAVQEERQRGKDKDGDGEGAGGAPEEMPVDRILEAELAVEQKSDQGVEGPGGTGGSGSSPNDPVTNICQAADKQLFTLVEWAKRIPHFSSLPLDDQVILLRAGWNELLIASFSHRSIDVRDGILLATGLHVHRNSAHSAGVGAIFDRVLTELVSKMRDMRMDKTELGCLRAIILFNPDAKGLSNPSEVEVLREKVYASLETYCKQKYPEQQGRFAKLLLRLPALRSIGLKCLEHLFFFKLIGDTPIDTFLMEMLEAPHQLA
The test can be described thus: Antagonist activity at RXRbeta expressed in african green monkey COS1 cells assessed as inhibition of LGD-1069-induced agonist activity. The format is functional, cell-based, COS-1. The method, boiled down:
(§1)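 Luciferase reporter gene assay in COS-1 cells measuring inhibition of LGD1069-driven activity. IC50 is taken from full dose–response curves spanning 10^-7 to 10^-5 M.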

Test [3] addresses T3, Retinoic acid receptor RXR-gamma (Homo sapiens, UniProt P48443).
T3 sequence (P48443 whole entry): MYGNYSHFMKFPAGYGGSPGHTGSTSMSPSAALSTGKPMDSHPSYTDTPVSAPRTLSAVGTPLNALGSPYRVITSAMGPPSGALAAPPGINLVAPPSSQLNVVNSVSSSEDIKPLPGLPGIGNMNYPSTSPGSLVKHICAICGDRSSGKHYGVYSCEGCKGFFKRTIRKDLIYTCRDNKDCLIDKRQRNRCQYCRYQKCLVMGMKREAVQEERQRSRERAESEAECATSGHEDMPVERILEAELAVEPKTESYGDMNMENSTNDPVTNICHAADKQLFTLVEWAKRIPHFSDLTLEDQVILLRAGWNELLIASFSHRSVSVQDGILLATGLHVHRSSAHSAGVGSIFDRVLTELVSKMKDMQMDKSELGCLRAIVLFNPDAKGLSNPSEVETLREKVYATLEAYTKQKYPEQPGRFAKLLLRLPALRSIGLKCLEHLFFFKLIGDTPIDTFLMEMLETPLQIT
Put plainly: Antagonist activity at RXRgamma expressed in african green monkey COS1 cells assessed as inhibition of LGD-1069-induced agonist activity. The format is functional, cell-based, COS-1. In a few lines: as §1

Test [4] has as its target T4, Retinoic acid receptor RXR-alpha (Homo sapiens) (UniProt P19793).
T4 sequence (whole entry): T1 sequence (P19793 whole entry)
The test can be described thus: Agonist activity at RXRalpha expressed in african green monkey COS1 cells by luciferase reporter gene assay relative to LGD1069. The format is functional, cell-based. The settings on record: COS-1. The method, boiled down: (§2)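 Luciferase reporter gene assay in COS-1 cells. Each subtype's activity is expressed relative to 1 μM LGD1069, an RXR pan-agonist, used as the reference.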

Test [5] deals with T5, Retinoic acid receptor RXR-beta (Homo sapiens) (UniProt P28702).
T5 sequence (whole entry): T2 sequence (P28702 whole entry)
The test can be described thus: Agonist activity at RXRbeta expressed in african green monkey COS1 cells by luciferase reporter gene assay relative to LGD1069. Conditions: COS-1. The test is classed as functional, cell-based. The method, boiled down: as §2

Test [6] deals with T6, Retinoic acid receptor RXR-gamma (Homo sapiens) (UniProt P48443).
T6 sequence (whole entry): T3 sequence (P48443 whole entry)
Put plainly: Agonist activity at RXRgamma expressed in african green monkey COS1 cells by luciferase reporter gene assay relative to LGD1069. The test is classed as functional, cell-based. Conditions: COS-1. The method, boiled down: as §2

`CCCCS(=O)(=O)N(c1ccc2c(c1)C(C)(C)CCC2(C)C)c1ccc(C(=O)O)cn1`: the IC50 in test [1], in test [2] and in test [3] was greater than 10 µM each time.

On to `CC1(C)CCC(C)(C)c2cc(N(c3ccc(C(=O)O)cn3)S(=O)(=O)c3ccccc3)ccc21`, for which the outcome in test [4], in test [5] and in test [6] was inactive. The concentration for half-maximal inhibition (IC50) in test [1], in test [2] and in test [3] was greater than 10 µM each time.

Consider `CN1c2ccc([N+](=O)[O-])cc2N=C(c2ccc(C(=O)O)cc2)c2cc3c(cc21)C(C)(C)CCC3(C)C`, for which the IC50 (usually the concentration at which inhibition is half-maximal) in test [2] was determined as 0.044 µM; in test [3], 0.38 µM.

Regarding `CC1(C)CCC(C)(C)c2cc(N(c3ccc(C(=O)O)cn3)S(=O)(=O)c3ccc([N+](=O)[O-])cc3)ccc21`, the result in test [4], in test [5] and in test [6] was inactive. The IC50 in test [1], in test [2] and in test [3] was greater than 10 µM each time.

Take `Cc1ccc(S(=O)(=O)N(c2ccc3c(c2)C(C)(C)CCC3(C)C)c2ccc(C(=O)O)cn2)cc1`: the result in test [4], in test [5] and in test [6] was inactive. Besides, the half-inhibitory concentration (IC50) in test [1] was found to be 5.2 µM; in test [2], 3 µM; in test [3], 3.8 µM.

Turning to `COc1ccc(S(=O)(=O)N(c2ccc3c(c2)C(C)(C)CCC3(C)C)c2ccc(C(=O)O)cn2)cc1`, the result in test [4], in test [5] and in test [6] was inactive. Moreover, the 50% inhibitory concentration (IC50) came out at 2.7 µM in test [1], 3.9 µM in test [2] and 6.6 µM in test [3].

For `CC1(C)CCC(C)(C)c2cc(N(c3ccc(C(=O)O)cn3)S(=O)(=O)c3ccc(Cl)cc3)ccc21`, the outcome in test [4], in test [5] and in test [6] was inactive. Further, the half-maximal inhibitory concentration (IC50) in test [1] worked out at 4.1 µM; in test [2] it was 0.87 µM; in test [3], 4.5 µM.

With `CC1(C)CCC(C)(C)c2cc(N(c3ccc(C(=O)O)cn3)S(=O)(=O)c3ccc(C(F)(F)F)cc3)ccc21`, the result in test [4], in test [5] and in test [6] was inactive. Besides, the IC50 in test [1] was 3.2 µM; in test [2], 0.75 µM; in test [3], 2.7 µM.
